Data reported in ChEMBL document CHEMBL4028851, “Discovery of Potent Small-Molecule Inhibitors of Ubiquitin-Conjugating Enzyme UbcH5c from α-Santonin Derivatives” (J Med Chem, 2017).
Calls of active or inactive are those of the source. The calls are words filed in the database; no cut-off is given here.

Legend:
[1] = Clearance in Sprague-Dawley rat at 1 mg/kg, iv by LC-MS/MS analysis; type: ADME, organism-based; settings: in vivo
Method in brief: (§1)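 Male Sprague-Dawley rats (about 200‒220 g; n = 6) were fasted overnight and given a single 1 mg/kg iv dose in DMSO:castor oil:saline (3:3:94). Blood was sampled from the orbital artery into heparin tubes. Plasma was analysed by LC/MS/MS (ESI, MRM), and parameters came from noncompartmental analysis. Values are mean ± SD.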

[2] = target: Ubiquitin-conjugating enzyme E2 D3 (Mus musculus) (UniProt P61079); assay: Inhibition of UbcH5c in mouse b.End3 cells assessed as decrease in TNF-alpha-mediated IkB-alpha phosphorylation preincubated for 2 hrs followed by TNF-alpha stimulation for 20 mins by Western blot analysis; type: cell-based
Sequence of Ubiquitin-conjugating enzyme E2 D3 (Mus musculus) (P61079 whole entry, looked up): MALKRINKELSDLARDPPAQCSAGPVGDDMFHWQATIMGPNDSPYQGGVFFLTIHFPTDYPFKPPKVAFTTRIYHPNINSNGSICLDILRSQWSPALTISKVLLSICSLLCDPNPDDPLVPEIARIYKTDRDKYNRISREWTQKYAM
Method in brief: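 bEnd.3 cells (DMEM, 10% FBS) were pretreated with compound at 2.5, 5 or 10 µM for 2 h, then stimulated with 20 ng/mL TNF-α (15 min in the methods, 20 min in the legend). Lysates were run on 10% SDS-PAGE and immunoblotted for phospho-IκBα, IκBα, phospho-p65 and p65, with GAPDH as loading control.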

Rattus norvegicus = assay: Antiarthritic activity in Wistar rat Freund's adjuvant-induced arthritis model assessed as reduction in hind paw swelling at 5 to 20 mg/kg, po qd administered on day 10 to 20 postimmunization measured every 2 to 3 days during compound dosing; type: functional, organism-based
Method in brief: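 Adjuvant arthritis was induced by intradermal CFA (0.1 mL) into the base of the left hind paw (day 0), with a boost 10 days later. Rats were dosed orally once daily at 5 or 20 mg/kg from day 10 to day 20, with 10 rats per group. Vehicle controls received 0.3% sodium carboxymethylcellulose. Two blinded observers scored the animals every 2 or 3 days. Data are mean ± S.E.M.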

[3] = target: Ubiquitin-conjugating enzyme E2 D1 (Homo sapiens) (UniProt P51668); assay: Inhibition of UbcH5a (unknown origin) at 2.5 to 10 uM preincubated for 15 mins followed by E1, Ub and ATP addition measured after 40 mins by Western blot analysis
Sequence of Ubiquitin-conjugating enzyme E2 D1 (Homo sapiens) (P51668 whole entry): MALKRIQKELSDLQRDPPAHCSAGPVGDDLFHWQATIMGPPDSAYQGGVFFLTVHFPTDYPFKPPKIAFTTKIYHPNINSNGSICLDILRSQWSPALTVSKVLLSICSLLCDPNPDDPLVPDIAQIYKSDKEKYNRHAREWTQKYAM

[4] = Half life in Sprague-Dawley rat at 5 mg/kg, po via gavage by LC-MS/MS analysis; type: ADME, organism-based; settings: in vivo
Method in brief: (§2)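 Male Sprague-Dawley rats (about 200‒220 g; n = 6) were fasted overnight and gavaged with 5 mg/kg as a suspension in 0.5% methylcellulose. Blood was taken from the orbital artery at 0.083–24 h into heparin tubes. Plasma was quantified by LC/MS/MS (ESI, MRM), with noncompartmental analysis. Bioavailability was referenced to a 1 mg/kg iv dose. Values are mean ± SD.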

[5] = Tmax in Sprague-Dawley rat at 5 mg/kg, po via gavage by LC-MS/MS analysis; type: ADME, organism-based; settings: in vivo; method in brief: as §2
[6] = target: Ubiquitin-conjugating enzyme E2 D3 (Mus musculus) (UniProt P61079); assay: Inhibition of UbcH5c in mouse b.End3 cells assessed as decrease in TNF-alpha-mediated IkB-alpha degradation at 10 uM preincubated for 2 hrs followed by TNF-alpha stimulation for 15 mins by Western blot analysis
[7] = Binding affinity to IYHPNINSNGSICLDILR assessed as covalent adduct formation with Cys85 residues after 1 hr by LC/MS/MS analysis
[8] = Oral bioavailability in Sprague-Dawley rat at 5 mg/kg via gavage by LC-MS/MS analysis; type: ADME, organism-based; settings: in vivo; method in brief: as §2
[9] = Volume of distribution at steady state in Sprague-Dawley rat at 1 mg/kg, iv by LC-MS/MS analysis; type: ADME, organism-based; settings: in vivo, read-out: Vdss; method in brief: as §1
[10] = Half life in Sprague-Dawley rat at 1 mg/kg, iv by LC-MS/MS analysis; type: ADME, organism-based; settings: in vivo; method in brief: as §1

**Q.** For C=C1C(=O)O[C@H]2c3c(C)c(OCc4ccccc4Br)cc(C)c3CC[C@@H]12, which clearance [1] is on record?
**A.** 41.3 mL/min/kg

**Q.** And the inhibition [2]?
**A.** Dose-dependent effect

**Q.** And the Activity (Rattus norvegicus)?
**A.** Active

**Q.** And the inhibition [3]?
**A.** Active

**Q.** What about the half-life [4] of the same compound?
**A.** 2.86 h

**Q.** And the Tmax [5]?
**A.** 3.83 h

**Q.** What about the inhibition [6] of the same compound?
**A.** Active

**Q.** What about the Activity [7] of the same compound?
**A.** Active

**Q.** And the bioavailability [8]?
**A.** 16.8%

**Q.** What about the Vd [9] of the same compound?
**A.** 6.26 L/kg

**Q.** What about the half-life [10] of the same compound?
**A.** 1.76 h
